We go through 9 compounds from ChEMBL document CHEMBL1127038 (J Med Chem, 1993).

For test [1], the species on record is Cavia porcellus. Put plainly: Nagative chronotropic activity was expressed as percent changes in atrial rate on guinea pig spontaneously beating isolated right atrium at 10 e-5 M. The format is functional, Cardiac atrium.
The species named for test [2] is Cavia porcellus. Put plainly: Nagative inotropic activity was expressed as percent changes in developed tension in isolated guinea pig left atrium at 10 e-5 M. The format is functional, Cardiac atrium. The procedure, abridged:
(§1)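 Isolated guinea pig left atrium, electrically driven at 1 Hz. Developed tension measured at 10⁻⁵ M and given as percent change from control, mean ±SEM, n = 5-6.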

The species named for test [3] is Cavia porcellus. Put plainly: Negative chronotropic activity was calculated from log concentration/response curves. Type of test: functional.
The species entered for test [4] is Cavia porcellus. Put plainly: Negative inotropic activity was calculated from log concentration/response curves. Type of test: functional. An outline of the steps:
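Guinea pig left atrium driven at 1 Hz; decrease in developed tension measured. Potency is from log concentration/response curves by Litchfield–Wilcoxon probit analysis, n = 6-8.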

The species named for test [5] is Cavia porcellus. Put plainly: Inhibition concentration of vasodilation was calculated from log concentration/response curves. Type of test: functional. An outline of the steps: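 K⁺-depolarized guinea pig aortic strips, calcium-induced contraction. Potency is from log concentration/response curves by Litchfield–Wilcoxon probit analysis, n = 6-8.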
Test [6] is filed under the species Cavia porcellus. Put plainly: Percent inhibition of calcium-induced contraction on K+ -depolarized guinea pig aortic strips at 10 e-4 M. Type of test: functional, Aorta. An outline of the steps: (§2)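 Guinea pig aortic strips depolarized with K⁺ and contracted by calcium. Inhibition of the calcium-induced contraction measured at 10⁻⁴ M, mean ±SEM, n = 6-7.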
Test [7] is filed under the species Cavia porcellus. Put plainly: Nagative chronotropic activity was expressed as percent changes in atrial rate on guinea pig spontaneously beating isolated right atrium at 10E-5 M. Type of test: functional, Cardiac atrium.
The species entered for test [8] is Cavia porcellus. Put plainly: Nagative inotropic activity was expressed as percent changes in developed tension in isolated guinea pig left atrium at 10E-5 M. The format is functional, Cardiac atrium. The procedure, abridged: as §1
For test [9], the species on record is Cavia porcellus. Put plainly: Percent inhibition of calcium-induced contraction on K+ -depolarized guinea pig aortic strips at 10E-4 M. Type of test: functional, Aorta. The procedure, abridged:
as §2

In the case of `COc1ccc(CCN(C)CCCC(C#N)(c2ccc(OC)c(OC)c2)C(C)C)cc1OC` (stereo not drawn), the figures for the Change in the test filed under Cavia porcellus [1] and in the test listed under Cavia porcellus [2] were 94% and 84%, respectively. Moreover, in the test filed under Cavia porcellus [3], the ED30 is 70 nM. Further, the ED50 in the test listed under Cavia porcellus [4] is 610 nM. In addition, the half-maximal inhibitory concentration (IC50) in the test filed under Cavia porcellus [5] (Cavia porcellus) was 380 nM.
As to `COc1ccc(CCN(C)C2CCCC(C(C#N)(c3ccc(OC)c(OC)c3)C(C)C)C2)cc1OC` (stereo in doubt; 2a), the Change in the test filed under Cavia porcellus [1] came to 78%; in the test filed under Cavia porcellus [2] it was 84%. In addition, the ED30 in the test listed under Cavia porcellus [3] was 75 nM. Besides, the ED50 in the test listed under Cavia porcellus [4] was 100 nM. For the same compound, in the test filed under Cavia porcellus [6], the Inhibition was 37%.
In the same order, the values of `COc1ccc(CCN(C)C2CCCC(C(C#N)(c3ccc(OC)c(OC)c3)C(C)C)C2)cc1OC` (stereo in doubt; 2b) are 93%, 75%, 230 nM, 1300 nM and 30%.
With `COc1ccc(CCN(C)C2CCCC(C(C#N)(c3ccc(OC)c(OC)c3)C(C)C)C2)cc1OC` (stereo in doubt; 2c), the Change in the test filed under Cavia porcellus [1] is given as 89%; in the test listed under Cavia porcellus [2], 86%. Further, the ED30 in the test filed under Cavia porcellus [3] is 1300 nM. For the same compound, the ED50 in the test filed under Cavia porcellus [4] is 60 nM. Also, the IC50 in the test filed under Cavia porcellus [5] was 18000 nM. Moreover, the Inhibition in the test filed under Cavia porcellus [6] amounted to 49%.
For `COc1ccc(CCN(C)C2CCCC(C(C#N)(c3ccc(OC)c(OC)c3)C(C)C)C2)cc1OC` (stereo in doubt; 2d), the results for the Change in the test listed under Cavia porcellus [1] and in the test listed under Cavia porcellus [2] were 75% and 74%, respectively. For the same compound, in the test listed under Cavia porcellus [3], the ED30 is 420 nM. The ED50 in the test listed under Cavia porcellus [4] is 200 nM. Besides, the half-maximal inhibitory concentration (IC50) in the test listed under Cavia porcellus [5] (Cavia porcellus) is 10000 nM. The Inhibition in the test listed under Cavia porcellus [6] turned out to be 58%.
As to `COc1ccc(CCNC2CCCC(C(C#N)(c3ccc(OC)c(OC)c3)C(C)C)C2)cc1OC` (stereo in doubt; 7a), the values for the Change in the test filed under Cavia porcellus [7] and in the test filed under Cavia porcellus [8] were 78% and 82%, respectively. Also, the ED30 in the test filed under Cavia porcellus [3] is 2400 nM. The ED50 in the test listed under Cavia porcellus [4] is 900 nM. Also, the IC50 in the test listed under Cavia porcellus [5] was 17000 nM. The Inhibition in the test filed under Cavia porcellus [9] is 62%.
On to `COc1ccc(CCNC2CCCC(C(C#N)(c3ccc(OC)c(OC)c3)C(C)C)C2)cc1OC` (stereo in doubt; 7b), for which the Change in the test filed under Cavia porcellus [7] amounted to 66%; in the test listed under Cavia porcellus [8], 74%. In addition, the ED30 in the test listed under Cavia porcellus [3] is 60 nM. In addition, the ED50 in the test filed under Cavia porcellus [4] is 110 nM. For the same compound, the Inhibition in the test listed under Cavia porcellus [9] is recorded as 35%.
In the same order, the values of `COc1ccc(CCNC2CCCC(C(C#N)(c3ccc(OC)c(OC)c3)C(C)C)C2)cc1OC` (stereo in doubt; 7c) are 64%, 70%, 1400 nM, 660 nM and 40%.
Turning to `COc1ccc(CCNC2CCCC(C(C#N)(c3ccc(OC)c(OC)c3)C(C)C)C2)cc1OC` (stereo in doubt; 7d), the Change in the test listed under Cavia porcellus [7] amounted to 84%; in the test listed under Cavia porcellus [8], 83%. Also, the ED30 in the test filed under Cavia porcellus [3] was 370 nM. The ED50 in the test filed under Cavia porcellus [4] is 1100 nM. Besides, in the test filed under Cavia porcellus [9], the Inhibition came out at 56%.
